Test results published in ChEMBL document CHEMBL1139304, “Synthesis, antichagasic in vitro evaluation, cytotoxicity assays, molecular modeling and SAR/QSAR studies of a 2-phenyl-3-(1-phenyl-1H-pyrazol-4-yl)-acrylic acid benzylidene-carbohydrazide series” (Bioorg Med Chem, 2009).
Activity calls are given as the source filed them. The calls are words filed in the database; no cut-off is given here.

What was measured:
[1] = test system: Trypanosoma cruzi; experiment: Trypanocidal activity against Trypanosoma cruzi Y in Swiss albino mouse blood after 24 hrs; format: functional, organism-based
Outline: (§1)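 Blood was drawn by cardiac puncture from Swiss albino mice infected with T. cruzi Y strain at peak parasitaemia (day 7). It was diluted with healthy mouse blood to 2.10⁶ forms/mL. Compounds from DMSO stocks were tested at 100, 250 and 500, in triplicate, at 4 °C. Parasites were counted after 24 h against infected blood with matched DMSO. IC50 was converted to molar pIC50.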

[2] = Cytotoxicity against BALB/c mouse peritoneal cavity cells at 100 ug/mL after 20 hrs by MTT assay; format: cell-based
Outline: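 Peritoneal cells came from male Balb/c mice (18–25 g). They were washed in RPMI and resuspended in RPMI with 10% FBS and antibiotics, with viable cells counted by Trypan blue. Cells at 2 × 10⁵/well were held 30 min at 37 °C, 5% CO₂, exposed to compound for 20 h, then given MTT for 4 h. Formazan was dissolved in DMSO and read at 490 nm. Viability was taken as % of control OD, with ≥5% death counted as cytotoxic.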

[3] = test system: Trypanosoma cruzi; experiment: Trypanocidal activity against Trypanosoma cruzi Y in Swiss albino mouse blood at 500 ug/mL after 24 hrs; format: functional, organism-based; outline: as §1

SMILES	IC50 ([1]; read-out: IC50)	IC50 ([1]; read-out: pIC50 (converted))	Activity [2]	IC50 [3]	pIC50 [3]
COc1ccc(/C=N/NC(=O)/C(=C/c2cnn(-c3ccccc3)c2)c2ccc(F)cc2)cc1	340 µM	339 µM	14.8%		
N#Cc1ccc(/C=N/NC(=O)/C(=C/c2cnn(-c3ccccc3)c2)c2ccc(F)cc2)cc1	50 µM	53.7 µM	0%		
O=C(N/N=C/c1ccc(Cl)cc1)/C(=C/c1cnn(-c2ccccc2)c1)c1ccccc1	8590 µM	8510 µM	0%		
CSc1ccc(/C=N/NC(=O)/C(=C/c2cnn(-c3ccccc3)c2)c2ccccc2)cc1	440 µM	437 µM	22.8%		
CN(C)c1ccc(/C=N/NC(=O)/C(=C/c2cnn(-c3ccccc3)c2)c2ccccc2)cc1	200 µM	200 µM	0%		
COc1ccc(/C(=C\c2cnn(-c3ccccc3)c2)C(=O)N/N=C/c2ccc(C#N)cc2)cc1	1310 µM	1320 µM	14.35%		
O=C(N/N=C/c1ccc(F)cc1)/C(=C/c1cnn(-c2ccccc2)c1)c1ccccc1	2440 µM	2450 µM	0%		
O=C(N/N=C/c1ccc(O)cc1)/C(=C/c1cnn(-c2ccccc2)c1)c1ccccc1	760 µM	759 µM	12.32%		
O=C(N/N=C/c1ccc(Br)cc1)/C(=C/c1cnn(-c2ccccc2)c1)c1ccc(C(F)(F)F)cc1	620 µM	617 µM	0%		
CN(C)c1ccc(/C=N/NC(=O)/C(=C/c2cnn(-c3ccccc3)c2)c2ccc(F)cc2)cc1	890 µM	891 µM	12.2%		
COc1ccc(/C(=C\c2cnn(-c3ccccc3)c2)C(=O)N/N=C/c2ccc(Br)cc2)cc1	930 µM	933 µM	0%		
N#Cc1ccc(/C=N/NC(=O)/C(=C/c2cnn(-c3ccccc3)c2)c2ccccc2)cc1	1870 µM	1860 µM	0%		
COc1ccc(/C=N/NC(=O)/C(=C/c2cnn(-c3ccccc3)c2)c2ccccc2)cc1	1510 µM	1510 µM	0%		
NNC(=O)/C(=C/c1cnn(-c2ccccc2)c1)c1ccccc1	2810 µM	2820 µM	0%		
O=C(N/N=C/c1ccccc1)/C(=C/c1cnn(-c2ccccc2)c1)c1ccccc1	190 µM	191 µM	4%		
N#Cc1ccc(/C=N/NC(=O)/C(=C/c2cnn(-c3ccccc3)c2)c2ccc(C(F)(F)F)cc2)cc1	590 µM	589 µM	0%		
CN(C)c1ccc(/C=N/NC(=O)/C(=C/c2cnn(-c3ccccc3)c2)c2ccc(O)cc2)cc1	1880 µM	1860 µM	12.94%		
O=C(N/N=C/c1ccc([N+](=O)[O-])cc1)/C(=C/c1cnn(-c2ccccc2)c1)c1ccc(C(F)(F)F)cc1	750 µM	741 µM	0%		
O=C(N/N=C/c1ccc([N+](=O)[O-])cc1)/C(=C/c1cnn(-c2ccccc2)c1)c1ccccc1	30 µM	28.2 µM	19.4%		
COc1ccc(/C(=C\c2cnn(-c3ccccc3)c2)C(=O)N/N=C/c2ccc(O)cc2)cc1	1420 µM	1410 µM	12.04%		
O=C(N/N=C/c1ccccc1)/C(=C/c1cnn(-c2ccccc2)c1)c1ccc(F)cc1	7830 µM	7760 µM	0%		
O=C(N/N=C/c1ccccc1)/C(=C/c1cnn(-c2ccccc2)c1)c1ccc(Br)cc1				Not Active	inactive
CN(C)c1ccc(/C=N/NC(=O)/C(=C/c2cnn(-c3ccccc3)c2)c2ccc(Br)cc2)cc1	700 µM	708 µM	0%		
O=C(N/N=C/c1ccccc1)/C(=C/c1cnn(-c2ccccc2)c1)c1ccc(O)cc1	1360 µM	1350 µM	9.64%		
O=C(N/N=C/c1ccc(Br)cc1)/C(=C/c1cnn(-c2ccccc2)c1)c1ccccc1	1500 µM	1510 µM	14.35%		
COc1ccc(/C(=C\c2cnn(-c3ccccc3)c2)C(=O)N/N=C/c2ccc([N+](=O)[O-])cc2)cc1	980 µM	977 µM	11.22%		
CN(C)c1ccc(/C=N/NC(=O)/C(=C/c2cnn(-c3ccccc3)c2)c2ccc(C(F)(F)F)cc2)cc1	920 µM	912 µM	23.07%		
CCOc1ccc(/C=N/NC(=O)/C(=C/c2cnn(-c3ccccc3)c2)c2ccccc2)cc1	380 µM	380 µM	0%		
